The whole screen tested about 210,000 compounds, of which about 220 (0.1%) were called active. The sample holds actives, similar compounds and a random draw of the others, so the mix is not that of the screen. Unmarked numbers belong to inactive results.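 The calls were made as follows: active = signal enhancement of 30% or more; inactive = the rest.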
Biological target: E3 ubiquitin-protein ligase Mdm2 (Homo sapiens) (UniProt Q00987)
Test: increase of MDM2 autoubiquitination reporter luminescence – cell-based, 1536-well, MDM2 E3 ligase inhibitor project, primary screen (AID 1230);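 also: higher signal means inhibition of MDM2 E3 ligase activity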
Details: cell-based MDM2 ubiquitination luciferase reporter, 2 h; at 5 µM; hits give high values; 0 = plate control, 100 = twice control, blank-subtracted
Method in brief: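 Timing – 2 h compound exposure at 37 °C · Assay system – mammalian cells stably expressing self-ubiquitinating, self-degrading MDM2 E3–luciferase fusion · Amount – 2000 cells seeded into each well · Measure – % luminescence enhancement versus blank-corrected plate control mean · Measured by – SteadyLite luminescence, 15 min reagent step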

E3 ubiquitin-protein ligase Mdm2 (Homo sapiens), sequence (Q00987 whole entry, looked up): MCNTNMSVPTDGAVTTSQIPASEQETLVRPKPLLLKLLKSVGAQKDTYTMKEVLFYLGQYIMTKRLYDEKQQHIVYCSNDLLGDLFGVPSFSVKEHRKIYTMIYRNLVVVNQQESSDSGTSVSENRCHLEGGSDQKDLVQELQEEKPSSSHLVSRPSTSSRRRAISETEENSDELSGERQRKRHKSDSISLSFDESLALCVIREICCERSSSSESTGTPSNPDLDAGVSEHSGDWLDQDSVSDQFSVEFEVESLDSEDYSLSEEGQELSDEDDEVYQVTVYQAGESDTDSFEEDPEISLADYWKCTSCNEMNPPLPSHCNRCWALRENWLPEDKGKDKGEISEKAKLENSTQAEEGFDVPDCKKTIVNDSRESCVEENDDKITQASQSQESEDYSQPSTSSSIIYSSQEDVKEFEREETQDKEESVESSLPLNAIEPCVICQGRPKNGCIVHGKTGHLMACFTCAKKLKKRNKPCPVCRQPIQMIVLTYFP

| SMILES | signal enhancement |
| --- | --- |
| NS(=O)(=O)c1ccc(NC(=O)COC(=O)c2cc3ccccc3oc2=O)cc1 | -3.08% |
| N#CCC(=O)N/N=C/c1cn(Cc2ccc3ccccc3c2)c2ccccc12 | -6.67% |
| Cc1cc(C)cc(NS(=O)(=O)c2ccc(F)cc2)c1 | -8.71% |
| C/C=C\C=C\C(=O)N1CC2(CC(c3cccc(NC(=O)/C(C)=C\C)c3)=NO2)C[C@H]1C(N)=O (some centres not stated) | -14.1% |
| O=C(NN1C(=O)C2C(C1=O)C1C=CC2C12CC2)c1ccccc1Cl (configuration not stated) | -6.98% |
| O=C1NC[C@@H](Cc2ccc(O)cc2)N(CCc2cccc(F)c2)C1=O | 10.9% |
| COCCn1c(=NC(=O)c2ccccc2[N+](=O)[O-])sc2cc(S(C)(=O)=O)ccc21 | -5.21% |
| Cn1nnc2cc(C(=O)NCCC3=CCCCC3)ccc21 | -41.3% |
| CNC(=O)c1csc(Cc2c(Cl)sc3ccc(Cl)cc23)n1 | -3.68% |
| Cc1onc(NC(=O)c2ccc([N+](=O)[O-])o2)c1Br | -5.7% |
| COc1ccc(CS(=O)/C(Cl)=C(/Cl)C(=O)Nc2ccc(OC)nc2)cc1 (configuration not stated) | 53.8% (active) |
| CC1CN(c2nc(Nc3ccccc3)nc(N)c2[N+](=O)[O-])CC(C)O1 (configuration not stated) | -20.6% |
| CCOC(=O)CN(C(=O)COc1nc(C)cc(C)c1C#N)c1ccc(Cl)cc1 | -12.8% |
| CCOC(=O)C(=CNNc1ccsc1C(=O)OC)C(=O)OCC | -27.3% |
| COc1ccc(/C=N/NS(=O)(=O)c2ccc(NC(C)=O)cc2)cc1 | -14.4% |
| CC(C)CCNC(=O)C1CCC(CNc2c(N3CCC(C)CC3)c(=O)c2=O)CC1 (configuration not stated) | -5.11% |
| O=C(Oc1ccccc1C(=S)N1CCCCC1)c1cc([N+](=O)[O-])cc([N+](=O)[O-])c1 | -1.87% |
| O=C(NCCC1=CCCCC1)c1ccc(Cl)c([N+](=O)[O-])c1 | 59.6% (active) |
| CCC1(C)Cc2c(sc3nc(SC)[nH]c(=O)c23)CO1 (configuration not stated) | -9.94% |
| COc1cccc(C(=O)Oc2cc(C)[nH]c(=O)c2[N+](=O)[O-])c1 | -90.1% |
| O=C(C[n+]1cc(-c2ccc(Cl)c(Cl)c2)n2c1CCC2)c1cccs1 | -2.63% |

| SMILES | signal enhancement |
| --- | --- |
| CCc1cc2c(=O)c(-c3ccc(F)cc3)c(C(F)(F)F)oc2cc1OCC(=O)O | -6.75% |
| COc1ccccc1OCC(=O)O/N=C(\N)c1ccccn1 | -10.7% |
| Cn1c(C(=O)NCCCN2CCCCC2)cc2sccc21 | -19.5% |
| CCOC(=O)c1cc(C)nc(S(C)(=O)=O)c1C#N | -11% |
| COc1ccccc1C1CCN(c2ccc([N+](=O)[O-])cn2)CC1 | -10.5% |
| Cc1ccc2c(C)c(C(=O)N3CCC(N4CCC(C(=O)NC5CC5)CC4)CC3)oc2c1 | -9.89% |
| O=c1[nH]c2cccnc2n1-c1ccc([N+](=O)[O-])cc1 | -12% |
| O=C(CCC(=O)OCc1ccc(Cl)cc1)Nc1ccccc1 | -8.79% |
| COc1ccccc1CNC(=O)Cn1c(=O)oc2cc(Cl)ccc21 | -8.67% |
| Cc1noc(C)c1COC(=O)COc1ccc(-c2ccccc2)cc1 | -6.72% |
| COCc1cc(=O)oc2cc(NS(=O)(=O)c3ccc(C)cc3)ccc12 | -14.3% |
| Cn1c(CSCC(=O)Nc2ccccc2)nnc1SCc1ccccc1 | -7.31% |
| C/C(=N\NC(=O)c1nc(C)cc(C)n1)c1ccccc1 | -2.38% |
| C=CCC1(C#N)C(=S)NC(C)=C(C(=O)OCC)C1c1ccccc1 (configuration not stated) | 9.19% |
| COc1cc(OC)c2ccc(=O)oc2c1C(CCN1CCN(c2ccccc2)CC1)c1ccc2c(c1)OCO2 (configuration not stated) | 6.23% |
| Cn1cccc1/C=N/NC(=O)CNc1cccc2ccccc12 | -9.96% |
| CCCN(CCC)C(=S)Nc1cc(C(=O)OC)ccc1C(=O)OC | 39.1% (active) |
| O=C(NC(=O)c1cc(OCC(F)(F)F)ccc1OCC(F)(F)F)Nc1ccccc1 | -3.24% |
| COc1ccc(OC)c(NC(=O)N[C@H](Cc2ccccc2)C(=O)NN)c1 | -4.05% |
| O=C(CCS(=O)(=O)c1ccccc1Cl)Nc1ccc(S(=O)(=O)Nc2ncccn2)cc1 | -14.3% |
| Oc1c(CN2CCN(c3ccc(F)cc3)CC2)cc(Cl)c2cccnc12 | 9.75% |

| SMILES | signal enhancement |
| --- | --- |
| Fc1ccc(Nc2nnns2)cc1 | -6.61% |
| CCOC(=O)Cn1nnnc1C | 38.2% (active) |
| O=C(NC(=S)Nc1cccc2c(O)cccc12)c1cccc(Br)c1 | -0.26% |
| O=C(CCc1ccccc1)NNc1ccc(F)cc1 | -12.4% |
| Brc1ccc2c(c1)[C@H]1OCC[C@H]1[C@@H](c1cccs1)N2 | -17.3% |
| Cc1onc(-c2ccc(Cl)cc2)c1-c1ccnn1S(=O)(=O)c1ccc(Cl)cc1 | -0.58% |
| NC(=O)CC(NC(=O)Cc1cccc2ccccc12)c1ccc(NCc2cc(F)ccc2F)c([N+](=O)[O-])c1 (configuration not stated) | 5.13% |
| COc1ccc(NC(=O)C2=C(C)NC(=O)NC2c2ccccc2[N+](=O)[O-])cc1 (configuration not stated) | -9.62% |
| CC(C)(C)c1cc(NC(=O)NN2CCOCC2)nn1-c1c(Cl)cc(Cl)cc1Cl | -17.5% |
| COc1cccc(C2Nc3cccc4cccc(c34)N2)c1 | -2.34% |
| O=C(N/N=C/c1ccccn1)c1cccnc1 | -13% |
| COc1ccc(Cc2cc(-c3ccc(F)cc3)n[nH]c2=O)cc1 | -10.5% |
| FC(F)(F)c1nc(-c2ccccc2)ncc1-c1nnnn1-c1ccccc1 | -9.19% |
| Cc1nc(/N=C(\N)NC(=O)NC2CCCCC2)nc2ccccc12 | -4.72% |
| C/C(=N\NC(N)=S)c1cccnc1 | 54.3% (active) |
| Oc1c(Br)cc(/C=N/NC(=S)NCC2CCCO2)cc1Br (configuration not stated) | -4.26% |
| CS(=O)(=O)c1ccc2nnn(OCC(=O)Nc3cccc(C#N)c3)c2c1 | -16.9% |
| c1csc(-c2nnc(COc3ncnc4sccc34)o2)c1 | -10.9% |
| O=C1C2C3C=CC(C3)C2C(=O)N1c1ccc(S(=O)(=O)Nc2nccs2)cc1 (configuration not stated) | -8.32% |
| COc1ccc(NC(=O)CSc2ncnc3[nH]ncc23)cc1 | -3.15% |

From PubChem BioAssay AID1230 (PCMD, 2008)
